Assay results as given in ChEMBL document CHEMBL5154667, “Discovery of 9,10-dihydrophenanthrene derivatives as SARS-CoV-2 3CLpro inhibitors for treating COVID-19” (Eur J Med Chem, 2022).

Key:
[1] = target: T1, Replicase polyprotein 1ab (Severe acute respiratory syndrome coronavirus 2, UniProt P0DTD1); assay: Inhibition of SARS-CoV-2 3CL protease using Dabcyl-KNSTLQSGLRKE-Edan as substrate incubated for 30 mins and measured by FRET assay
Procedure, shortened: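 Recombinant SARS-CoV-2 3CLpro, expressed and purified in-house, at 4 μg/mL final. Preincubated with compound (in DMSO) for 30 min at 37 °C in 0.1 M PBS pH 7.4 with 1 mM EDTA. Mean ± SD of at least three independent experiments.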

[2] = Metabolic stability in human liver microsomes assessed as UGT-mediated metabolism at 20 uM and measured as half-life by LC-UV analysis; assay type: ADME, Microsome
Procedure, shortened: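 Phase II: compound 20 μM with HLMs 0.2 mg/mL in 50 mM Tris-HCl pH 7.4 with 5 mM MgCl₂. After 3 min at 37 °C, started with 2 mM UDPGA. Quenched with cold acetonitrile at 0–90 min, centrifuged, supernatant analysed by LC-UV for half-life. 7-Hydroxycoumarin was the reference substrate.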

[3] = Stability in human plasma measured by LC-UV analysis; assay type: ADME, cell-free
Procedure, shortened: (§1)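 Incubated at 37 °C in 100 mM PBS pH 7.4, as printed for the human plasma stability test. Sampled at 0, 15, 30 min and 1–12 h; proteins precipitated with cold acetonitrile. Centrifuged at 20,000×g, 4 °C, 30 min; supernatant analysed by LC-UV.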

[4] = target: Replicase polyprotein 1ab (Severe acute respiratory syndrome-related coronavirus, UniProt P0C6X7); assay: Inhibition of SARS-CoV 3CL protease using Dabcyl-KNSTLQSGLRKE-Edan as substrate incubated for 30 mins and measured by FRET assay
Procedure, shortened: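 SARS-CoV 3CLpro, expressed and purified in-house like the SARS-CoV-2 enzyme, at 30 μg/mL final. Preincubated with compound for 30 min at 37 °C in 0.1 M PBS pH 7.4 with 1 mM EDTA. Mean ± SD of at least three independent runs.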

[5] = Metabolic stability in human liver microsomes assessed as CYP-mediated metabolism at 20 uM and measured as half-life by LC-UV analysis; assay type: ADME, Microsome
[6] = target: T1, Replicase polyprotein 1ab; assay: Mixed type inhibition of SARS-CoV-2 3CL protease using Dabcyl-KNSTLQSGLRKE-Edan as substrate incubated for 30 mins and measured by Lineweaver-Burk plot analysis
[7] = Stability of the compound in simulated gastric fluid; assay type: ADME; conditions: simulated gi fluid
Procedure, shortened: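 Simulated gastric fluid: pepsin 400 mg and 656 μL 1 M HCl in 40 mL water. Analyte 20 μM in SGF at 37 °C, sampled 0–90 min. Quenched with equal volume cold acetonitrile, centrifuged (20,000×g, 4 °C, 30 min), analysed by LC-UV.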

[8] = Stability in human plasma assessed as half-life measured by LC-UV analysis; assay type: ADME, cell-free; procedure, shortened: as §1

Compound | IC50 [1] | other results
CC(=O)OCC1Cc2c(-c3ccncn3)cccc2-c2c(O)ccc(C)c21 (stereo not given) | > 100 µM | –
CC(=O)OCC1Cc2c(-c3cc(-c4ccccc4)ccn3)cccc2-c2c(O)ccc(C3CCCCC3)c21 (stereo not given) | 8.54 µM | –
CC(=O)OCC1Cc2c(-c3ccccn3)ccc(C)c2-c2c(O)ccc(C)c21 (stereo not given) | > 100 µM | –
CC(=O)OCC1Cc2c(-c3ncccn3)cccc2-c2c(O)ccc(C)c21 (stereo not given) | > 100 µM | –
CC(=O)OCC1Cc2c(-c3ccc(Br)cn3)cccc2-c2c(O)ccc(-c3ccc(Br)cc3)c21 (stereo not given) | 6.73 µM | –
CC(=O)OCC1Cc2c(-c3ccc(Cl)cn3)cccc2-c2c(O)ccc(C)c21 (stereo not given) | 35.8 µM | –
CC(=O)OCC1Cc2c(cccc2-c2ncnc3c2ncn3CC2CC2)-c2c(O)ccc(C)c21 (stereo not given) | > 100 µM | –
CC(=O)OCC1Cc2c(-c3ccccn3)cccc2-c2c(O)ccc(-c3ccc(C#N)cc3)c21 (stereo not given) | 19.3 µM | –
OCC1Cc2c(-c3cc(-c4ccccc4)ccn3)cccc2-c2c(O)ccc(-c3ccc(Br)cc3)c21 (stereo not given) | 1.55 µM | t1/2 [2]: > 1.5 h; Stability [3]: Stable; IC50 [4]: 5.35 µM; t1/2 [5]: > 1.5 h; Ki [6]: 6.09 µM; Stability [7]: Stable
CC(=O)OCC1Cc2c(-c3cc(Cl)ccn3)cccc2-c2c(O)ccc(-c3ccc(Br)cc3)c21 (stereo not given) | 4.79 µM | IC50 [4]: 5.44 µM
COc1ccc(-c2ccccn2)c2c1-c1c(O)ccc(C)c1C(COC(C)=O)C2 (stereo not given) | > 100 µM | –
CC(=O)OCC1Cc2c(-c3cc(C=O)ccn3)cccc2-c2c(O)ccc(-c3ccc(Br)cc3)c21 (stereo not given) | 3.32 µM | IC50 [4]: 3.2 µM
OCC1Cc2c(-c3ccc(F)cn3)cccc2-c2c(O)ccc(-c3ccc(Br)cc3)c21 (stereo not given) | 5.39 µM | –
O=Cc1ccnc(-c2cccc3c2CC(CO)c2c(-c4ccc(Br)cc4)ccc(O)c2-3)c1 (stereo not given) | 1.81 µM | t1/2 [2]: 81.88 h; IC50 [4]: 5.32 µM; t1/2 [5]: 32.09 h; t1/2 [8]: 8.97 h; Ki [6]: 7.64 µM; Stability [7]: Stable
CC(=O)OCC1Cc2c(-c3cc(C#N)ccn3)cccc2-c2c(O)ccc(-c3ccc(Br)cc3)c21 (stereo not given) | 10.3 µM | –
CC(=O)OCC1Cc2c(-c3ccccn3)ccc(Br)c2-c2c(O)ccc(C)c21 (stereo not given) | > 100 µM | –
CC(=O)OCC1Cc2c(-c3cc(N4CCCC4)ccn3)cccc2-c2c(O)ccc(-c3ccc(Br)cc3)c21 (stereo not given) | 11.2 µM | –
CC(=O)OCC1Cc2c(-c3ccc(NCc4ccccc4)cn3)cccc2-c2c(O)ccc(-c3ccc(Br)cc3)c21 (stereo not given) | 3.31 µM | IC50 [4]: 5.79 µM
CC(=O)OCC1Cc2c(cccc2-n2cccn2)-c2c(O)ccc(C)c21 (stereo not given) | > 100 µM | –
CC(=O)OCC1Cc2c(-c3ccc(C)cn3)cccc2-c2c(O)ccc(-c3ccc(Br)cc3)c21 (stereo not given) | 5.25 µM | –
CC(=O)OCC1Cc2c(-c3ccccn3)cc(C)cc2-c2c(O)ccc(C)c21 (stereo not given) | 57.7 µM | –
C=CCn1cnc2c(-c3cccc4c3CC(COC(C)=O)c3c(C)ccc(O)c3-4)ncnc21 (stereo not given) | > 100 µM | –
CC(=O)OCC1Cc2c(-c3cc(C)ccn3)cccc2-c2c(O)ccc(C)c21 (stereo not given) | 68.2 µM | –
CC(=O)OCC1Cc2c(-c3ccccn3)cccc2-c2c(O)ccc(C3CCCCC3)c21 (stereo not given) | 9.06 µM | –
CC(=O)OCC1Cc2c(-c3ccc(Cl)cn3)cccc2-c2c(O)ccc(-c3ccc(Br)cc3)c21 (stereo not given) | 2.72 µM | IC50 [4]: 4.06 µM
CC(=O)OCC1Cc2c(cccc2-c2nccc3ccccc23)-c2c(O)ccc(C)c21 (stereo not given) | 14.2 µM | –
CC(=O)OCC1Cc2c(-c3cc(N4CCOCC4)ccn3)cccc2-c2c(O)ccc(-c3ccc(Br)cc3)c21 (stereo not given) | 7.39 µM | –

Compound | IC50 [1] | other results
CC(=O)OCC1Cc2c(-c3ccc(N(C)C)cn3)cccc2-c2c(O)ccc(-c3ccc(Br)cc3)c21 (stereo not given) | 3.66 µM | IC50 [4]: 5.92 µM
CC(=O)OCC1Cc2c(-c3ccc(F)cn3)cccc2-c2c(O)ccc(C)c21 (stereo not given) | 66.8 µM | –
N#Cc1ccc(-c2cccc3c2CC(CO)c2c(-c4ccc(Br)cc4)ccc(O)c2-3)nc1 (stereo not given) | 10.7 µM | –
CC(=O)OCC1Cc2c(-c3ccc(C(C)=O)cn3)cccc2-c2c(O)ccc(-c3ccc(Br)cc3)c21 (stereo not given) | 5.83 µM | –
CC(=O)OCC1Cc2c(-c3ccc(C#N)cn3)cccc2-c2c(O)ccc(-c3ccc(Br)cc3)c21 (stereo not given) | 2.78 µM | IC50 [4]: 7.12 µM
CC(=O)OCC1Cc2c(ccc(C)c2-c2ccccn2)-c2c(O)ccc(C)c21 (stereo not given) | 53.8 µM | –
CC(=O)OCC1Cc2c(-c3ccccn3)cccc2-c2c(O)ccc(C)c21 (stereo not given) | 61.2 µM | –
CCc1ccc(O)c2c1C(COC(C)=O)Cc1c(-c3ccccn3)cccc1-2 (stereo not given) | 33.1 µM | –
CC(=O)OCC1Cc2c(-c3ccccn3)cccc2-c2c(O)ccc(Cc3ccccc3)c21 (stereo not given) | 11.4 µM | –
OCC1Cc2c(-c3ccc(Cl)cn3)cccc2-c2c(O)ccc(-c3ccc(Br)cc3)c21 (stereo not given) | 4.71 µM | IC50 [4]: 10.5 µM
CC(=O)OCC1Cc2c(-c3ccccn3)cccc2-c2c(O)ccc(-c3ccc(Br)cc3)c21 (stereo not given) | 6.44 µM | –
CC(=O)OCC1Cc2c(-c3cc(-c4ccccc4)ccn3)cccc2-c2c(O)ccc(C)c21 (stereo not given) | 5.65 µM | –
CC(=O)OCC1Cc2c(-c3ncccc3C)cccc2-c2c(O)ccc(C)c21 (stereo not given) | 58.9 µM | –
CC(=O)OCC1Cc2c(-c3ccc(F)cn3)cccc2-c2c(O)ccc(-c3ccc(Br)cc3)c21 (stereo not given) | 4.29 µM | IC50 [4]: 7.81 µM
CC(=O)OCC1Cc2c(-c3ccc(C=O)cn3)cccc2-c2c(O)ccc(-c3ccc(Br)cc3)c21 (stereo not given) | 8.89 µM | –
CC(=O)OCC1Cc2c(-c3ccccn3)ccc(F)c2-c2c(O)ccc(C)c21 (stereo not given) | > 100 µM | –
CC(=O)OCC1Cc2c(-c3ccccn3)ccc(Cl)c2-c2c(O)ccc(C)c21 (stereo not given) | 85.6 µM | –
CC(=O)OCC1Cc2c(-c3cc(-c4ccccc4)ccn3)cccc2-c2c(O)ccc(-c3ccc(Br)cc3)c21 (stereo not given) | 2.46 µM | IC50 [4]: 17.7 µM
CC(=O)OCC1Cc2c(-c3ccccn3)cccc2-c2c(O)ccc(C(C)C)c21 (stereo not given) | 29.5 µM | –
CC(=O)OCC1Cc2c(-c3ccc4ccccc4n3)cccc2-c2c(O)ccc(C)c21 (stereo not given) | 13.8 µM | –
CC(=O)OCC1Cc2c(-c3ccc(Br)cn3)cccc2-c2c(O)ccc(C)c21 (stereo not given) | 18.5 µM | –
CC(=O)OCC1Cc2c(-c3cc(C)ccn3)cccc2-c2c(O)ccc(-c3ccc(Br)cc3)c21 (stereo not given) | 9.82 µM | –
CC(=O)OCC1Cc2c(-c3cc4ccccc4cn3)cccc2-c2c(O)ccc(C)c21 (stereo not given) | 12 µM | –
CC(=O)OCC1Cc2c(-c3ccc(S(C)(=O)=O)cn3)cccc2-c2c(O)ccc(-c3ccc(Br)cc3)c21 (stereo not given) | 6.65 µM | –
CC(=O)OCC1Cc2c(-c3ccc(-c4ccccc4)cn3)cccc2-c2c(O)ccc(-c3ccc(Br)cc3)c21 (stereo not given) | 8.28 µM | –
C[C@]12CC[C@H]3[C@@H](CCC4=CC(=O)CC[C@@]43C)[C@@H]1CC[C@@H]2O [TESTOSTERONE] | – | t1/2 [5]: 0.4603 h
O=c1ccc2ccc(O)cc2o1 [UMBELLIFERONE] | – | t1/2 [2]: 0.2588 h
